Compound activity as filed in PubChem BioAssay.
This is a sample that favours compounds with a hit; in the whole collection about 2.5% have one here.
MBD2 DNA inh: inhibitors of MBD2 binding to methylated DNA, primary screen, biochemical, TR-FRET, DNA-binding domain, human. MBD2 binding to methylated oligonucleotide. AID 686964, 2013. 370,000 compounds, 0.31% hits. inhibition, % at 4.4 µM. Methyl-CpG-binding domain protein 2 (Homo sapiens), Q9UBB5; in the data active = inhibition above about 13%
Target sequence (Q9UBB5 whole entry, looked up, the tested form may be a part): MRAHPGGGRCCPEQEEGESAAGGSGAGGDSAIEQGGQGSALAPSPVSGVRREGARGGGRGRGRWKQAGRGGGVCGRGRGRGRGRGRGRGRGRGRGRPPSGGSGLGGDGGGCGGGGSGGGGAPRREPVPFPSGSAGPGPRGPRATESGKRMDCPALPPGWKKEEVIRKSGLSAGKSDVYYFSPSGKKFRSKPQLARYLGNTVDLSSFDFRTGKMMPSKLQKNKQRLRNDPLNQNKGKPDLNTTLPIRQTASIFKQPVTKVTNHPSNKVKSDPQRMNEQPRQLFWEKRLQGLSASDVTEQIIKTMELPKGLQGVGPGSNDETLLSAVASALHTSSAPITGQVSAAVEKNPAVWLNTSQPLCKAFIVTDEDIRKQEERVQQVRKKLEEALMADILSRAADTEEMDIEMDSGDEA
SUMO1-SIM PPI: modulators of SUMO1 protein-protein interactions, primary screen, biochemical, uHTS; Small ubiquitin-related modifier 1 (Homo sapiens), P63165; SUMO1 binding to a labelled peptide, TR-FRET, 1 h; inhibition, % at 20 µM; 360,000 compounds, 0.33% hits; in the data active = inhibition above about 37%
Target sequence (P63165 whole entry, looked up): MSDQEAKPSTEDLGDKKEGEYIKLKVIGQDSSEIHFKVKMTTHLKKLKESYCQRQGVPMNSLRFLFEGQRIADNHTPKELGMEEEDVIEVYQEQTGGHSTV
NS3 helicase inh: inhibitors of HCV NS3 helicase, primary screen, biochemical, Cy5 molecular beacon fluorescence. inhibition, % at 10.9 µM. AID 1800, 2009. Hepatitis C virus NS3 helicase. NS3 helicase DNA unwinding. 290,000 compounds, 0.56% hits;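 active = inhibition above the mean of all tested compounds plus 3 SD, set per campaign, cut at about 35% in these data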;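 note: 0% = DMSO wells and 100% = thioflavine S control wells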
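Assay system: hepatitis C virus NS3 helicase domain fragment enzyme. Also added: annealed dual-labelled DNA beacon duplex, ATP-started. Timing: 1 h reaction at 25 °C, ATP-initiated. Technique: Cy5 fluorescence at 0 and 60 min, beacon hairpin quenching. Evaluation: % inhibition of unwinding. Replication: one well per compound.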
UHRF1 binding: UHRF1 methylated DNA binding inhibitors, primary screen, counter-screen for MBD2 inhibitor project, biochemical, TR-FRET, human UHRF1, single concentration; 370,000 compounds, 0.75% hits; UHRF1 binding to methylated oligo; AID 687016, 2013; inhibition, % at 4.4 µM; in the data active = inhibition above about 21%;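 note: UHRF1 SRA domain binding a hemimethylated CpG hairpin DNA probe; 0% = median of test compound wells and 100% = reference inhibitor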
Pemphigus Ab inh: inhibitors of pemphigus antibody binding to DSG3, primary screen, biochemical, bead-based, flow cytometry, scFv-GFP. 310,000 compounds, 0.48% hits. Desmoglein-3 (Homo sapiens), P32926. binding (percent of control), % at 10 µM. DSG3-coupled beads, scFv-anti-DSG3-GFP binding; hits give low values;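 active = binding more than 3 SD below its plate's average and above zero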;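 note: hits lower antibody fragment binding to DSG3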
DNMT1 inh: human DNMT1 methyltransferase inhibitors, primary screen, biochemical, molecular beacon, fluorescence, HinP1I cleavage, uHTS. AID 588458, 2011. inhibition (reported as % activation of signal), % at 10 µM. DNA (cytosine-5)-methyltransferase 1 (Homo sapiens), P26358. 360,000 compounds, 0.83% hits; in the data active = inhibition above about 50%
DNMT1 interf DR: spectral interference with molecular beacon fluorescence, dose response, artefact control for DNMT1 inhibitor project, biochemical, fluorescent molecular beacon | IC50, µM | spectral interference counter-screen | 200 tested, under 10 active | AID 602382, 2012 | shares compounds with DNMT1 inh; call rule not given here
DNMT1 inh conf: DNMT1 methyltransferase inhibitor retest, confirmation, biochemical, molecular beacon, fluorescence, single concentration. shares compounds with DNMT1 inh. DNMT1 molecular beacon HinP1I cleavage. inhibition, % at 10 µM. 2,300 compounds, 8% hits;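 active = average inhibition of at least 30% in the single-concentration confirmation test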
Beacon interf: beacon fluorescence artifact counter-screen; shares compounds with DNMT1 inh; DNMT1 molecular beacon spectral interference counterscreen, fluorescence 485/520; activation (fluorescence interference), % at 10 µM; 2,300 compounds, 1% hits; AID 602387;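 active = activation of at least 30% at 10 µM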;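 note: DNMT1 catalytic domain with a HinP1I cleavage step and a FAM/dabcyl DNA beacon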
An asterisk follows results filed as active; · = not tested or not shown.

SMILES | MBD2 DNA inh | SUMO1-SIM PPI | NS3 helicase inh | UHRF1 binding | Pemphigus Ab inh | DNMT1 inh | DNMT1 inh conf | Beacon interf | others
O=C(O)c1ccc(C(=O)c2ccc3c(c2)C(=O)N(CCO)C3=O)cc1 | 11 | -24 | -18 | 22* | 88 | 88* | 0 | 1
CC(C)C[C@@H]1NC(=O)[C@H](Cc2ccccc2)N(C)C(=O)[C@H](C)NC(=O)c2ccccc2NC(=O)[C@H](Cc2ccc(O)cc2)N(C)C1=O | 5 | 4 | · | 4 | 103 | 79* | 3 | 6
C=CCN(c1ccccc1)S(=O)(=O)c1cccc(C(=O)NCC(c2ccc(F)cc2)N2CCOCC2)c1 (stereo not drawn) | 3 | -37 | · | 2 | 96 | -4 | · | ·
Cc1cc(N/N=C/c2ccc(O)cc2)nc(NS(=O)(=O)c2ccccc2)n1 | -1 | 14 | 14 | 3 | 109 | 83* | 1 | -1
COc1cc(/C=C(\CCC(=O)O)c2nc3ccccc3s2)ccc1OCC(=O)Nc1c(Cl)cccc1Cl | 3 | 95* | · | -1 | 86 | 52* | 70* | 0 | DNMT1 interf DR=>99
O=C(CSc1nnc(-c2ccc(Cl)cc2)n1-c1ccccc1)NN=Cc1c[nH]c2ccccc12 | 2 | · | · | 0 | · | · | · | ·
COc1ccc(N(CC(=O)NC2CCCCC2)C(=O)CCC(=O)Nc2nc(C)cs2)cc1 | -2 | -5 | -8 | -1 | 92 | -2 | · | ·
Oc1[nH]c2ccccc2c1N=Nc1c(F)c(F)c(Cl)c(F)c1F | -6 | -5 | 9 | 0 | 99 | -2 | · | ·
COc1ccc(C#Cc2cnc3c(c2)C(=O)N([C@H](C)CO)C[C@H](C)[C@@H](CN(C)C(=O)Nc2cccc(OC)c2)O3)cc1 | 5 | 2 | · | 19 | 106 | -12 | · | ·
O=C(N/N=C/c1ccco1)c1cccc(S(=O)(=O)Nc2ccccc2Cl)c1 | 0 | 26 | 19 | 2 | 109 | 56* | 2 | 2
O=C(Cc1ccc(Br)cc1)NCc1ccccc1 | 5 | 5 | 30 | 1 | 100 | 0 | · | ·
O=C(CSc1nnnn1-c1ccccc1)Nc1nsc(-c2ccc(Cl)cc2)n1 | 0 | 6 | 2 | 1 | 99 | 71* | 0 | -4
COc1ccc(N2CCN(S(=O)(=O)c3ccc(-c4cnc(C5CC5)o4)cc3)CC2)cc1 | · | 3 | 12 | · | 95 | 74* | 4 | 4
O=C(/C=C/c1ccc(Cl)c([N+](=O)[O-])c1)Nc1ccc(N2CCCC2)cc1 | 1 | -2 | -3 | 6 | 129 | 88* | 2 | -1
C/C(=N\NC(=O)c1ccncc1)c1ccc(N2CCOCC2)cc1 | -4 | -6 | · | -4 | 77 | -3 | · | ·
COc1cc(NS(=O)(=O)c2ccc(NC(=S)NC(C)=O)cc2)nc(OC)n1 | -5 | 11 | · | 3 | 109 | 54* | 2 | 2
C=CCc1cccc(C=Nc2c[nH]c(=O)[nH]c2=O)c1O | -1 | -2 | -1 | -6 | 235 | 72* | 2 | 1
N#C/C(=C\c1ccc(-c2ccccc2Cl)o1)C(=O)Nc1nc2ccccc2s1 | 3 | 13 | 0 | -1 | 99 | 88* | 12 | -7
Cc1ccc(NCN2C(=O)C3C4CCC(C4)C3C2=O)cc1 (stereo not drawn) | · | · | 0 | · | · | · | · | ·
Cc1c(C(=O)Nc2cccc(Cl)c2)c2ccccn2c1CCc1ccncc1 | 0 | -1 | 10 | -1 | 85 | -7 | · | ·
O=C(CCN1CCc2ccccc2C1)c1ccc2c(c1)OCCO2 | · | -1 | -1 | · | · | 0 | · | ·
O=C(Nc1cccc(Cl)c1)c1nc[nH]c1C(=O)NCCCCNC(=O)c1[nH]cnc1C(=O)Nc1cccc(Cl)c1 | 1 | -6 | · | 0 | 85 | 53* | 5 | 2
COc1ccc(CN2CCN(c3ccccc3OC)CC2)cc1OC | 2 | -5 | 0 | 1 | 117 | 67* | 1 | 4
O=C(NCSc1ccnc(SCNC(=O)c2ccc(F)cc2)n1)c1ccc(F)cc1 | 5 | 2 | -4 | 1 | · | 52* | 3 | -6
COc1cc(NS(=O)(=O)c2ccc(NC(=S)NC(=O)/C=C/c3ccco3)cc2)ncn1 | 7 | 48* | 32 | 45* | 98 | 98* | 82* | -3 | DNMT1 interf DR=>99
SMILES | MBD2 DNA inh | SUMO1-SIM PPI | NS3 helicase inh | UHRF1 binding | Pemphigus Ab inh | DNMT1 inh | DNMT1 inh conf | Beacon interf | others
Clc1cccc(C[n+]2cc(-c3ccccc3)n3c2CCC3)c1 | -1 | 2 | -16 | 6 | 110 | 0 | · | ·
CSc1n[nH]c2nc3c(c(=O)n12)C1(CCCC1)Cc1ccccc1-3 | 2 | 0 | 4 | 4 | 100 | 1 | · | ·
Cc1cc(C)c2oc(-c3ccc(C)c(NC(=S)NC(=O)c4cccs4)c3)nc2c1 | 1 | 0 | -3 | 2 | 105 | 51* | 5 | -6
O=C(NCc1nc2ccccc2[nH]1)C1=C[C@@H](c2csc3ccccc23)C[C@@H](OCc2ccc(CO)cc2)O1 | -4 | -11 | -25 | -2 | 104 | -17 | · | ·
CC1=C(OC(=O)C(C)(C)C)C(C)(C)C(c2ccccc2)OC1=O (stereo not drawn) | 3 | 4 | -1 | -2 | 97 | 0 | · | ·
CCN(CC)C(=O)[C@H]1C[C@H](CC(=O)NCCC2=CCCCC2)C(=O)N2CCc3c([nH]c4cc(CCC(=O)N(C)C)ccc34)[C@]12C | -3 | 4 | · | 2 | 100 | 2 | · | ·
CCCCN(C(C)=O)C1CC(=O)N(c2ccc(OCCC)cc2)C1=O (stereo not drawn) | 0 | 3 | -10 | -2 | 112 | 0 | · | ·
Cc1ccnc(NC(=O)CSc2nnc3c(n2)[nH]c2ccccc23)c1 | · | · | -8 | · | · | · | · | ·
CCCc1c(C(=O)N/N=C/c2c(OC)ccc3ccccc23)nnn1-c1nonc1N | 2 | 3 | 10 | -1 | · | 8 | · | ·
COc1ccc(-c2cnn3c(N)c(S(=O)(=O)c4ccccc4)cnc23)cc1 | 2 | 6 | -2 | -1 | 100 | -10 | · | ·
CCOC(=O)[C@]12CCCC=C1N(Cc1ccc(OC)cc1)C(=O)[C@@H]2CC(=O)NCCCOC | 4 | · | · | 0 | · | · | · | ·
Cc1cc2ccccc2cc1CN1CCOCC1 | 3 | -2 | -13 | 0 | 98 | 58* | 7 | 7
COc1ccc(-c2cc3nc4ccccc4n3c(N)c2C#N)cc1 | -1 | 87* | 4 | -1 | 89 | 52* | 8 | 7
